# Assay results published in ChEMBL document CHEMBL1156509, “Survival in the presence of antifungals: genome-wide expression profiling of Aspergillus niger in response to sublethal concentrations of caspofungin and fenpropimorph” (2007).
# Calls of active or inactive are those of the source. The rule behind the calls is not given here.
# Assays:
# Assay type in all cases: functional, organism-based
# Aspergillus niger [1] = assay: Antifungal activity against Aspergillus niger JvD1.1 at 104.2 ug/mL by microtiter plate
# Procedure, shortened: (§1)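 Reporter conidia (2×10^4 per well) were pre-grown 6 h at 37 °C in 2× CM in glass-bottom plates. An equal volume of a 2-fold dilution series (seven concentrations) was added, then 3 h at 30 °C. Medium was discarded and adherent germlings imaged. Growth inhibition was scored 0/1/2 from hyphal length.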
# Aspergillus niger [2] = assay: Induction of GFP tagged PagsA expression in Aspergillus niger JvD1.1 at 104.2 ug/mL by fluorescence microscopy
# Procedure, shortened: (§2)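 agsA promoter-GFP reporters, cytoplasmic (JvD1.1) or nuclear H2B-targeted (RD6.47). Germlings pre-grown 6 h at 37 °C in 2× CM, exposed 3 h at 30 °C to seven 2-fold dilutions. GFP levels were scored by fluorescence microscopy as 0 (basal), 1 (intermediate) or 2 (high). Controls: gpdA-H2B-GFP strain MA26.1 (positive), N402 (negative).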
# Aspergillus niger [3] = assay: Antifungal activity against Aspergillus niger RD6.47 at 104.2 ug/mL by microtiter plate; procedure, shortened: as §1
# Aspergillus niger [4] = assay: Induction of GFP tagged PagsA-H2B expression in Aspergillus niger RD6.47 at 104.2 ug/mL by fluorescence microscopy; procedure, shortened: as §2
Compound,Activity (Aspergillus niger [1]),Activity (Aspergillus niger [2]),Activity (Aspergillus niger [3]),Activity (Aspergillus niger [4])
CCCCCCC(=O)CCCCCC/C=C/C[C@@H](O)[C@H](O)[C@@](N)(CO)C(=O)O,inactive,inactive,inactive,inactive
CCCCNC(=O)n1c(NC(=O)OC)nc2ccccc21,Active,inactive,Active,inactive
CCCN(CC)CC1COC2(CCC(C(C)(C)C)CC2)O1 (stereo not drawn),Active,Active,Active,Active
CN(C/C=C/C#CC(C)(C)C)Cc1cccc2ccccc12,–,Active,–,Active
COC(=O)N(OC)c1ccccc1COc1ccn(-c2ccc(Cl)cc2)n1,Active,inactive,Active,inactive
